Test results from paper PMC7680358 (European journal of medicinal chemistry, 2020).
Values after ≈ are worked out from the molar mass of the structure shown.

How the values were obtained:
[1] = system: S. aureus ATCC 29213; experiment: Cell content quantification; format: cell-based, Staphylococcus aureus; settings: ¼ and ⅛ MIC, versus untreated control
Method in brief: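 S. aureus ATCC 29213 master culture was started at OD600 0.1 with shaking at 175 rpm, 37 °C. At OD600 0.2 (early log) it was split and dosed at ¼ and ⅛ MIC, with a drug-free control. Cells were harvested when the control reached OD600 0.6; other samples were taken at volumes adjusted to an OD600 equivalent of 0.6. 3 mL was pelleted at 5000 × g, 5 min, 4 °C, and DNA/RNA/protein co-extracted with a kit. DNA and RNA were read by fluorometric broad-range assays, protein by BCA. Triplicate.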

[2] = system: S. saprophyticus ATCC 15305; experiment: MIC by broth microdilution; format: cell-based; settings: Staphylococcus saprophyticus, ATCC15305, read-out: MIC SSAP
Method in brief: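 Broth microdilution per CLSI in cation-adjusted Mueller-Hinton broth (Staphylococcus spp.). Two-fold serial dilutions ran from 256 to 0.5 μg/mL, with an inoculum of ~5 × 10^5 CFU/mL. Plates were read after 20 h at 37 °C. MIC = lowest concentration with no observable growth.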

[3] = system: B. subtilis strain BS1048 (RpoC-GFP); experiment: Confocal fluorescence microscopy of GFP-tagged RNAP; format: cell-based; settings: 8e added at ½ MIC, 15 min
Method in brief: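 BS1048 (RpoC-GFP) was plated on LB agar. […] 2.5 μL of culture was mounted on a fresh 1.2% agarose pad under a coverslip. Imaging used a confocal microscope with a 63×/1.3 oil objective and a mercury metal halide lamp.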

Structure (SMILES) | Total RNA levels [1] | Total levels of DNA [1] | Total levels of protein [1] | MIC [2] [µg/mL] | Localization of GFP-tagged RNAP fluorescence [3]
O=C(O)c1ccc(C(F)(F)F)cc1C(=O)c1ccc(Sc2ccc(Cl)c(Cl)c2)c([N+](=O)[O-])c1 [8e, 2-(4-((3,4-Dichlorophenyl)thio)-3-nitrobenzoyl)-4-(trifluoromethyl)benzoic acid] | reducing the total levels of staphylococcal RNA in a dose-dependent manner | largely unaffected | reduced the total levels of protein | 0.5 to 1 (≈ 0.968 to 1.94 µM) | delocalized from the nucleoid
CO[C@H]1/C=C/O[C@@]2(C)Oc3c(C)c(O)c4c(O)c(c(/C=N/N5CCN(C)CC5)c(O)c4c3C2=O)NC(=O)/C(C)=C\C=C\[C@H](C)[C@H](O)[C@@H](C)[C@@H](O)[C@@H](C)[C@H](OC(C)=O)[C@@H]1C [rifampicin, reference compound] | significantly reduced | largely unaffected |  |  | 
